According to ChEMBL document CHEMBL2321839, “Novel limonene and citral based 2,5-disubstituted-1,3,4-oxadiazoles: a natural product coupled approach to semicarbazones for antiepileptic activity” (Bioorg Med Chem Lett, 2013):
Calls of active or inactive are those of the source. The rule behind the calls is not given here.

How the values were obtained:
[1] = test system: Mus musculus; assay: Antiepileptic activity in Swiss albino mouse assessed as protection against maximal-electric shock-induced seizures at 300 mg/kg, ip measured after 0.5 hrs; type: functional, organism-based; set-up: dose 300 mg/kg
Outline: (§1)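 Male Swiss albino mice (18–25 g), compounds given ip at 30, 100 and 300 mg/kg. Seizures induced by maximal electroshock (MES) or subcutaneous pentylenetetrazole (scPTZ). Protection scored at 0.5 and 4.0 h after dosing.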

[2] = test system: Rattus norvegicus; assay: Antiepileptic activity in ip dosed Wistar rat assessed as protection against scSTY-induced seizures after 0.5 hrs; type: functional; details: read-out: MED
Outline: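 Subcutaneous strychnine seizure test in Wistar rats (male, 100–150 g), compounds given ip at 30, 100 and 300 mg/kg. Protection read 0.5 and 4.0 h after dosing.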

[3] = test system: Mus musculus; assay: Antiepileptic activity in ip dosed Swiss albino mouse assessed as protection against scPTZ-induced seizures after 0.5 hrs; type: functional; details: read-out: MED; outline: as §1
[4] = test system: Mus musculus; assay: Neurotoxicity against Swiss albino mouse by rotarod test at 300 mg/kg, ip after 0.5 hrs; type: toxicity, organism-based; set-up: dose 300 mg/kg, route intraperitoneal; details: in vivo
Outline: (§2)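 Acute neurotoxicity tested by rotorod in male Swiss albino mice (18–25 g) given 30, 100 or 300 mg/kg ip. Read at 0.5 and 4.0 h post-dose. Result is the minimal dose causing toxicity in half or more of the animals; a dash means none up to 300 mg/kg.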

[5] = test system: Rattus norvegicus; assay: Antiepileptic activity in Wistar rat assessed as protection against scSTY-induced seizures at 300 mg/kg, ip measured after 4 hrs; type: functional, organism-based; set-up: dose 300 mg/kg
Outline: (§3)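 Male Wistar rats (100–150 g), compounds given ip at 30, 100 and 300 mg/kg. Seizures induced by subcutaneous strychnine (scSTY). Activity read 0.5 and 4.0 h after dosing. Reported as the minimal dose active in at least half of the animals; a dash means no activity at 300 mg/kg.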

[6] = test system: Mus musculus; assay: Neurotoxicity against Swiss albino mouse by rotarod test at 300 mg/kg, ip after 4 hrs; type: toxicity, organism-based; set-up: dose 300 mg/kg, route intraperitoneal; details: in vivo; outline: as §2
[7] = test system: Mus musculus; assay: Antiepileptic activity in ip dosed Swiss albino mouse assessed as protection against scPTZ-induced seizures after 4 hrs; type: functional; details: read-out: MED; outline: as §1
[8] = test system: Mus musculus; assay: Antiepileptic activity in Swiss albino mouse assessed as protection against maximal-electric shock-induced seizures at 300 mg/kg, ip measured after 4 hrs; type: functional, organism-based; set-up: dose 300 mg/kg; outline: as §1
[9] = test system: Rattus norvegicus; assay: Antiepileptic activity in Wistar rat assessed as protection against maximal electric shock-induced seizures at 30 mg/kg, po measured at 1 hr; type: functional
Outline: (§4)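 Single oral dose of 30 mg/kg in Wistar rats (100–150 g), tested by MES challenge at 0.25, 0.5, 1, 2 and 4 h.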

[10] = test system: Rattus norvegicus; assay: Antiepileptic activity in Wistar rat assessed as GABA level in medulla oblangata per 100 mg at 100 mg/kg ip after 2 hrs (reference value: 31.86 +/- 4.65 ug); type: functional, Medulla oblongata; details: route intraperitoneal
[11] = test system: Rattus norvegicus; assay: Neurotoxicity in Wistar rat at 30 mg/kg, po measured at 4 hrs by rotarod test; type: toxicity, organism-based; set-up: dose 30 mg/kg, route oral; details: in vivo
Outline: (§5)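 Neurotoxicity assessed in Wistar rats (100–150 g) after a 30 mg/kg oral dose, read at 0.25, 0.5, 1, 2 and 4 h.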

[12] = test system: Rattus norvegicus; assay: Antiepileptic activity in Wistar rat assessed as protection against maximal electric shock-induced seizures at 30 mg/kg, po measured at 0.5 hrs; type: functional; outline: as §4
[13] = test system: Rattus norvegicus; assay: Neurotoxicity in Wistar rat at 30 mg/kg, po measured at 2 hrs by rotarod test; type: toxicity, organism-based; set-up: dose 30 mg/kg, route oral; details: in vivo; outline: as §5
[14] = test system: Rattus norvegicus; assay: Antiepileptic activity in Wistar rat assessed as protection against maximal electric shock-induced seizures at 30 mg/kg, po measured at 0.25 hrs; type: functional; outline: as §4
[15] = test system: Rattus norvegicus; assay: Antiepileptic activity in Wistar rat assessed as protection against maximal electric shock-induced seizures at 30 mg/kg, po measured at 4 hrs; type: functional; outline: as §4
[16] = test system: Rattus norvegicus; assay: Antiepileptic activity in Wistar rat assessed as GABA level in cerebellum per 100 mg at 100 mg/kg ip after 2 hrs (reference value: 23.48+/- 2.48 ug); type: functional; details: route intraperitoneal
[17] = test system: Rattus norvegicus; assay: Neurotoxicity in Wistar rat at 30 mg/kg, po measured at 0.25 hrs by rotarod test; type: toxicity, organism-based; set-up: dose 30 mg/kg, route oral; details: in vivo; outline: as §5
[18] = test system: Rattus norvegicus; assay: Antiepileptic activity in Wistar rat assessed as protection against scSTY-induced seizures at 300 mg/kg, ip measured after 0.5 hrs; type: functional, organism-based; set-up: dose 300 mg/kg; outline: as §3
[19] = test system: Rattus norvegicus; assay: Antiepileptic activity in ip dosed Wistar rat assessed as protection against scSTY-induced seizures after 4 hrs; type: functional; details: read-out: MED; outline: as §3
[20] = test system: Rattus norvegicus; assay: Neurotoxicity in Wistar rat at 30 mg/kg, po measured at 0.5 hrs by rotarod test; type: toxicity, organism-based; set-up: dose 30 mg/kg, route oral; details: in vivo; outline: as §5
[21] = test system: Mus musculus; assay: Antiepileptic activity in ip dosed Swiss albino mouse assessed as protection against maximal-electric shock-induced seizures after 4 hrs; type: functional; details: read-out: MED; outline: as §1
[22] = test system: Mus musculus; assay: Antiepileptic activity in ip dosed Swiss albino mouse assessed as protection against maximal-electric shock-induced seizures after 0.5 hrs; type: functional; details: read-out: MED; outline: as §1
[23] = test system: Mus musculus; assay: Antiepileptic activity in Swiss albino mouse assessed as protection against scPTZ-induced seizures at 300 mg/kg, ip measured after 0.5 hrs; type: functional, organism-based; set-up: dose 300 mg/kg; outline: as §1
[24] = test system: Rattus norvegicus; assay: Neurotoxicity in Wistar rat at 30 mg/kg, po measured at 1 hr by rotarod test; type: toxicity, organism-based; set-up: dose 30 mg/kg, route oral; details: in vivo; outline: as §5
[25] = test system: Rattus norvegicus; assay: Antiepileptic activity in Wistar rat assessed as GABA level in midbrain per 100 mg at 100 mg/kg ip after 2 hrs (reference value: 35.42 +/- 2.14 ug); type: functional; details: route intraperitoneal
[26] = test system: Rattus norvegicus; assay: Antiepileptic activity in Wistar rat assessed as protection against maximal electric shock-induced seizures at 30 mg/kg, po measured at 2 hrs; type: functional; outline: as §4
[27] = test system: Mus musculus; assay: Antiepileptic activity in Swiss albino mouse assessed as protection against scPTZ-induced seizures at 300 mg/kg, ip measured after 4 hrs; type: functional, organism-based; set-up: dose 300 mg/kg; outline: as §1
[28] = test system: Mus musculus; assay: Neurotoxicity against ip dosed Swiss albino mouse after 0.5 hrs by rotarod test; type: toxicity, organism-based; details: in vivo; outline: as §2
[29] = test system: Mus musculus; assay: Neurotoxicity against ip dosed Swiss albino mouse after 4 hrs by rotarod test; type: toxicity, organism-based; details: in vivo; outline: as §2
[30] = test system: Rattus norvegicus; assay: Antiepileptic activity in Wistar rat assessed as GABA level in midbrain per 100 mg at 30 mg/kg ip after 2 hrs (reference value: 35.42 +/- 2.14 ug); type: functional; details: route intraperitoneal
[31] = test system: Rattus norvegicus; assay: Antiepileptic activity in Wistar rat assessed as GABA level in medulla oblangata per 100 mg at 30 mg/kg ip after 2 hrs (reference value: 31.86 +/- 4.65 ug); type: functional, Medulla oblongata; details: route intraperitoneal
[32] = test system: Rattus norvegicus; assay: Antiepileptic activity in Wistar rat assessed as GABA level in cerebellum per 100 mg at 30 mg/kg ip after 2 hrs (reference value: 23.48+/- 2.48 ug); type: functional; details: route intraperitoneal

Row | SMILES | Activity [4] | Activity [6] | minimal effective dose [7] | Activity [9] | Activity [10] | Activity [11] | Activity [12] | Activity [13] | Activity [14] | Activity [15] | Activity [16] | Activity [17] | Activity [18] | minimal effective dose [19] | Activity [20] | minimal effective dose [21] | minimal effective dose [22] | Activity [23] | Activity [24] | Activity [25] | further results
1 | CCC1(C)CC(=O)NC1=O (stereo not drawn) [ETHOSUXIMIDE] | Non-toxic | Non-toxic | 300 mg/kg |  |  |  |  |  |  |  |  |  |  |  |  |  |  |  |  |  | Activity [1]: inactive; minimal effective dose [2]: 300 mg/kg; minimal effective dose [3]: 100 mg/kg; Activity [5]: inactive; Activity [8]: inactive
2 | C=C(C)[C@@H]1CC=C(C)/C(=N/NC(=O)Nc2nnc(-c3ccc(F)cc3)o2)C1 | Non-toxic | Non-toxic | 300 mg/kg | 0% | 42.4 µg | Non-toxic | 25% | Non-toxic | 25% | inactive | 28.42 µg | Non-toxic | inactive | 300 mg/kg | Non-toxic | 300 mg/kg | 100 mg/kg | inactive | 0% | 43.56 µg | Activity [26]: 25%
3 | CC(C)=CC/C=C(/C)C/C=N/NC(=O)Nc1nnc(-c2cccc(O)c2)o1 |  | Non-toxic |  |  |  |  |  |  |  |  |  |  | inactive |  |  |  |  | inactive |  |  | Activity [1]: inactive; Activity [27]: inactive; MTC [28]: 300 mg/kg; Activity [5]: inactive; Activity [8]: inactive
4 | O=C1NC(=O)C(c2ccccc2)(c2ccccc2)N1 [PHENYTOIN] |  |  |  | 50% |  | Non-toxic | 50% | Non-toxic | 75% | 0% |  | Non-toxic | inactive | 100 mg/kg | Non-toxic | 30 mg/kg | 30 mg/kg | inactive | Non-toxic |  | Activity [27]: inactive; MTC [28]: 100 mg/kg; MTC [29]: 100 mg/kg; Activity [26]: 75%
5 | CC(C)=CC/C=C(/C)C/C=N/NC(=O)Nc1nnc(-c2ccc(O)cc2)o1 | Non-toxic | Non-toxic | 300 mg/kg |  | 34.42 µg |  |  |  |  |  | 28.25 µg |  | inactive | 300 mg/kg |  | 300 mg/kg |  | inactive |  | 52.82 µg | Activity [1]: inactive
6 | CN1C(=O)CC(=O)N(c2ccccc2)c2cc(Cl)ccc21 [CLOBAZAM] |  |  |  |  |  |  |  |  |  |  |  |  |  |  |  |  |  |  |  |  | Activity [30]: 69.51 µg; Activity [31]: 47.53 µg; Activity [32]: 35.44 µg
7 | C=C(C)[C@@H]1CC=C(C)/C(=N/NC(=O)Nc2nnc(-c3ccc([N+](=O)[O-])cc3)o2)C1 | Non-toxic | Non-toxic | 300 mg/kg | 25% | 48.59 µg | Non-toxic | 25% | Non-toxic | 75% | 50% | 28.64 µg | Non-toxic | inactive | 300 mg/kg | Non-toxic | 300 mg/kg | 100 mg/kg |  | Non-toxic | 66.6 µg | minimal effective dose [3]: 100 mg/kg; Activity [26]: 50%
8 | CC(C)=CC/C=C(/C)C/C=N/NC(=O)Nc1nnc(-c2ccc([N+](=O)[O-])cc2)o1 | Non-toxic | Non-toxic | 300 mg/kg | 25% | 36.72 µg | Non-toxic | 0% | Non-toxic | 50% | 50% | 32.04 µg | Non-toxic | inactive | 300 mg/kg | Non-toxic | 300 mg/kg | 100 mg/kg | inactive | Non-toxic | 62.56 µg | Activity [26]: 25%
9 | NC(=O)N1c2ccccc2C=Cc2ccccc21 [CARBAMAZEPINE] |  |  | 300 mg/kg |  |  |  |  |  |  |  |  |  | inactive |  |  | 100 mg/kg | 30 mg/kg |  |  |  | minimal effective dose [3]: 100 mg/kg; MTC [28]: 100 mg/kg; Activity [5]: inactive; MTC [29]: 300 mg/kg
10 | C=C(C)[C@@H]1CC=C(C)/C(=N/NC(=O)Nc2nnc(-c3ccc(O)cc3)o2)C1 | Non-toxic | Non-toxic | 300 mg/kg | 25% | 43.48 µg | Non-toxic | 0% | 0% | 25% | 50% | 30.64 µg | Non-toxic | inactive | 300 mg/kg | Non-toxic | 300 mg/kg | 100 mg/kg | inactive | Non-toxic | 47.42 µg | Activity [26]: 0%
11 | CCCC(CCC)C(=O)[O-].[Na+] [VALPROATE SODIUM] | Non-toxic | Non-toxic |  |  |  |  |  |  |  |  |  |  |  |  |  |  | 300 mg/kg |  |  |  | minimal effective dose [2]: 300 mg/kg; minimal effective dose [3]: 300 mg/kg; Activity [27]: inactive; Activity [5]: inactive; Activity [8]: inactive
